{"source": "ChEMBL document CHEMBL1122864", "about": "“1,2-Dihydro-2-oxo-6-(2,2-dimethylpropyl)-3-pyridinecarboxylic acid, analogues, and derivatives. A new class of oral hypoglycemic agents” (1985)", "key": {"Rattus norvegicus [1]": {"system": "Rattus norvegicus", "assay": "Hypoglycemic activity in blood glucose at 2 hr (treated) in the 18-h fasted normal rat at a dose of 100 mg/kg", "assay_type": "functional", "how_it_was_run": "(§1)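 Sprague-Dawley-derived rats (120–130 g), fasted 18 h, in groups of four. Each got 0.5 mL by stomach tube of test compound (100 mg/kg), tolbutamide (25 mg/kg) or vehicle (carboxymethylcellulose/Polysorbate 80/NaCl/benzyl alcohol in water). Then 1.0 mL 12.5% glucose in 0.9% saline was given s.c. Barbiturate anesthesia at 110 min; vena cava blood drawn 9 min later.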"}, "Rattus norvegicus [2]": {"species": "Rattus norvegicus", "assay": "Hypoglycemic activity in blood glucose at 2 hr (positive control) in the 18-h fasted normal rat", "assay_type": "functional", "how_it_was_run": "as §1"}, "Rattus norvegicus [3]": {"system": "Rattus norvegicus", "assay": "Hypoglycemic activity in the 18-h fasted normal rat with respect to 1-butyl-3-(p-tolylsulphonyl)urea; inactive at 100 mg/kg at the second stage of testing", "assay_type": "functional, organism-based", "set-up": "dose 100 mg/kg", "how_it_was_run": "(§2)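 In 18-h fasted rats (oral dosing, s.c. glucose load), activity was first confirmed, then compounds were retested at half-dose intervals alongside the positive control. Potency relative to tolbutamide came from a parallel line assay.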"}, "Rattus norvegicus [4]": {"species": "Rattus norvegicus", "assay": "Hypoglycemic activity in blood glucose at 2 hr (treated) in the fasted-refed rat", "assay_type": "functional", "how_it_was_run": "(§3)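 Fasted-refed model: rats fasted 18 h, then given 2 mL liquid diet by stomach tube, otherwise handled as in the fasted-rat test. Blood glucose % change read at 2 h.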"}, "Rattus norvegicus [5]": {"species": "Rattus norvegicus", "assay": "Hypoglycemic activity in blood glucose at 2 hr (positive control) in the fasted-refed rat", "assay_type": "functional", "how_it_was_run": "as §3"}, "Rattus norvegicus [6]": {"species": "Rattus norvegicus", "assay": "Hypoglycemic activity in the 18-h fasted normal rat with respect to 1-butyl-3-(p-tolylsulphonyl)urea", "assay_type": "functional", "how_it_was_run": "as §2"}}, "note": "The source made the active and inactive calls. The rule behind the calls is not given here."}
{"smiles": "CC(C)c1ccc(C(=O)O)c(O)n1", "values": [{"measurement": "Change", "setting": "Rattus norvegicus [1]", "value": -23, "unit": "%"}, {"measurement": "Change", "setting": "Rattus norvegicus [2]", "value": -26, "unit": "%"}, {"measurement": "Relative potency", "setting": "Rattus norvegicus [3]", "value": "inactive"}]}
{"smiles": "CCCCCc1ccc(C(=O)O)c(O)n1", "values": [{"measurement": "Change", "setting": "Rattus norvegicus [1]", "value": -2, "unit": "%"}, {"measurement": "Change", "setting": "Rattus norvegicus [2]", "value": -25, "unit": "%"}, {"measurement": "Relative potency", "setting": "Rattus norvegicus [3]", "value": "inactive"}]}
{"smiles": "CC(C)(C)c1ccc(C(=O)O)c(O)n1", "values": [{"measurement": "Change", "setting": "Rattus norvegicus [1]", "value": -69, "unit": "%"}, {"measurement": "Change", "setting": "Rattus norvegicus [4]", "value": -58, "unit": "%"}, {"measurement": "Change", "setting": "Rattus norvegicus [5]", "value": -40, "unit": "%"}, {"measurement": "Change", "setting": "Rattus norvegicus [2]", "value": -39, "unit": "%"}, {"measurement": "Relative potency", "setting": "Rattus norvegicus [6]", "value": 1}]}
{"smiles": "CCC(C)(C)Cc1ccc(C(=O)O)c(O)n1", "values": [{"measurement": "Change", "setting": "Rattus norvegicus [1]", "value": -54, "unit": "%"}, {"measurement": "Change", "setting": "Rattus norvegicus [2]", "value": -38, "unit": "%"}, {"measurement": "Relative potency", "setting": "Rattus norvegicus [6]", "value": 3.8}]}
{"smiles": "CC(C)(C)Cc1ccnc(O)c1C(=O)O", "values": [{"measurement": "Change", "setting": "Rattus norvegicus [1]", "value": -9, "unit": "%"}, {"measurement": "Change", "setting": "Rattus norvegicus [2]", "value": -34, "unit": "%"}, {"measurement": "Relative potency", "setting": "Rattus norvegicus [3]", "value": "inactive"}]}
{"smiles": "CC(C)(C)Cc1ccc(C(=O)[O-])c(O)n1.[Na+]", "values": [{"measurement": "Change", "setting": "Rattus norvegicus [1]", "value": -56, "unit": "%"}, {"measurement": "Change", "setting": "Rattus norvegicus [2]", "value": -26, "unit": "%"}, {"measurement": "Relative potency", "setting": "Rattus norvegicus [6]", "value": 7.9}]}
{"smiles": "CC(C)Cc1ccc(C(=O)O)c(=O)n1C", "values": [{"measurement": "Change", "setting": "Rattus norvegicus [1]", "value": -36, "unit": "%"}, {"measurement": "Change", "setting": "Rattus norvegicus [2]", "value": -22, "unit": "%"}, {"measurement": "Relative potency", "setting": "Rattus norvegicus [6]", "value": 0.6}]}
{"smiles": "CC(C)(C)Cc1ccc(-c2nn[nH]n2)c(O)n1", "values": [{"measurement": "Change", "setting": "Rattus norvegicus [1]", "value": -37, "unit": "%"}, {"measurement": "Change", "setting": "Rattus norvegicus [2]", "value": -34, "unit": "%"}, {"measurement": "Relative potency", "setting": "Rattus norvegicus [6]", "value": 1.6}]}
{"smiles": "CCCCCCC(C)(C)c1ccc(C(=O)O)c(O)n1", "values": [{"measurement": "Change", "setting": "Rattus norvegicus [1]", "value": 5, "unit": "%"}, {"measurement": "Change", "setting": "Rattus norvegicus [2]", "value": -37, "unit": "%"}, {"measurement": "Relative potency", "setting": "Rattus norvegicus [3]", "value": "inactive"}]}
{"smiles": "CC(C)(C)Cc1ccc(C(N)=O)c(O)n1", "values": [{"measurement": "Change", "setting": "Rattus norvegicus [1]", "value": 30, "unit": "%"}, {"measurement": "Change", "setting": "Rattus norvegicus [2]", "value": -25, "unit": "%"}, {"measurement": "Relative potency", "setting": "Rattus norvegicus [3]", "value": "inactive"}]}
{"smiles": "O=C(O)c1ccc(CC2CCC2)nc1O", "values": [{"measurement": "Change", "setting": "Rattus norvegicus [1]", "value": -14, "unit": "%"}, {"measurement": "Change", "setting": "Rattus norvegicus [2]", "value": -37, "unit": "%"}, {"measurement": "Relative potency", "setting": "Rattus norvegicus [3]", "value": "inactive"}]}
{"smiles": "Cc1ccc(C(=O)O)c(O)n1", "values": [{"measurement": "Change", "setting": "Rattus norvegicus [1]", "value": 1, "unit": "%"}, {"measurement": "Change", "setting": "Rattus norvegicus [2]", "value": -34, "unit": "%"}, {"measurement": "Relative potency", "setting": "Rattus norvegicus [3]", "value": "inactive"}]}
{"smiles": "CC(C)(C)Cc1ccc(CO)c(O)n1", "values": [{"measurement": "Change", "setting": "Rattus norvegicus [1]", "value": -40, "unit": "%"}, {"measurement": "Change", "setting": "Rattus norvegicus [2]", "value": -26, "unit": "%"}, {"measurement": "Relative potency", "setting": "Rattus norvegicus [6]", "value": 5.3}]}
{"smiles": "CC(C)(C)Cc1ccc(C=O)c(O)n1", "values": [{"measurement": "Change", "setting": "Rattus norvegicus [1]", "value": -47, "unit": "%"}, {"measurement": "Change", "setting": "Rattus norvegicus [2]", "value": -47, "unit": "%"}, {"measurement": "Relative potency", "setting": "Rattus norvegicus [6]", "value": 5.9}]}
{"smiles": "CC(C)(C)Cc1ccc(C(=O)O)cn1", "values": [{"measurement": "Change", "setting": "Rattus norvegicus [1]", "value": -4, "unit": "%"}, {"measurement": "Change", "setting": "Rattus norvegicus [2]", "value": -31, "unit": "%"}, {"measurement": "Relative potency", "setting": "Rattus norvegicus [3]", "value": "inactive"}]}
{"smiles": "CCOC(=O)c1ccc(CC(C)(C)C)nc1O", "values": [{"measurement": "Change", "setting": "Rattus norvegicus [1]", "value": -54, "unit": "%"}, {"measurement": "Change", "setting": "Rattus norvegicus [2]", "value": -42, "unit": "%"}, {"measurement": "Relative potency", "setting": "Rattus norvegicus [6]", "value": 7.4}]}
{"smiles": "CCC(C)(C)c1ccc(C(=O)O)c(O)n1", "values": [{"measurement": "Change", "setting": "Rattus norvegicus [1]", "value": -67, "unit": "%"}, {"measurement": "Change", "setting": "Rattus norvegicus [2]", "value": -32, "unit": "%"}, {"measurement": "Relative potency", "setting": "Rattus norvegicus [6]", "value": 0.9}]}
{"smiles": "CC(C)CCc1ccc(C(=O)O)c(O)n1", "values": [{"measurement": "Change", "setting": "Rattus norvegicus [1]", "value": -4, "unit": "%"}, {"measurement": "Change", "setting": "Rattus norvegicus [2]", "value": -28, "unit": "%"}, {"measurement": "Relative potency", "setting": "Rattus norvegicus [3]", "value": "inactive"}]}
{"smiles": "CC(C)(C)Cc1ccc(C(=O)O)c(O)n1", "values": [{"measurement": "Change", "setting": "Rattus norvegicus [1]", "value": -59, "unit": "%"}, {"measurement": "Change", "setting": "Rattus norvegicus [4]", "value": -60, "unit": "%"}, {"measurement": "Change", "setting": "Rattus norvegicus [5]", "value": -40, "unit": "%"}, {"measurement": "Change", "setting": "Rattus norvegicus [2]", "value": -39, "unit": "%"}, {"measurement": "Relative potency", "setting": "Rattus norvegicus [6]", "value": 13}]}
{"smiles": "CCCCCCC(C)(C)Cc1ccc(C(=O)O)c(O)n1", "values": [{"measurement": "Change", "setting": "Rattus norvegicus [1]", "value": 8, "unit": "%"}, {"measurement": "Change", "setting": "Rattus norvegicus [2]", "value": -37, "unit": "%"}, {"measurement": "Relative potency", "setting": "Rattus norvegicus [3]", "value": "inactive"}]}
{"smiles": "CC(C)Cc1ccc(C(=O)O)c(O)n1", "values": [{"measurement": "Change", "setting": "Rattus norvegicus [1]", "value": -61, "unit": "%"}, {"measurement": "Change", "setting": "Rattus norvegicus [4]", "value": -54, "unit": "%"}, {"measurement": "Change", "setting": "Rattus norvegicus [5]", "value": -48, "unit": "%"}, {"measurement": "Change", "setting": "Rattus norvegicus [2]", "value": -34, "unit": "%"}, {"measurement": "Relative potency", "setting": "Rattus norvegicus [6]", "value": 1}]}
{"smiles": "CC(C)(C)Cc1ccc(CC(=O)O)c(O)n1", "values": [{"measurement": "Change", "setting": "Rattus norvegicus [1]", "value": -25, "unit": "%"}, {"measurement": "Change", "setting": "Rattus norvegicus [2]", "value": -25, "unit": "%"}, {"measurement": "Relative potency", "setting": "Rattus norvegicus [6]", "value": 0.25}]}
{"smiles": "CC(C)(C)CC1=NC(=O)CC=C1", "values": [{"measurement": "Change", "setting": "Rattus norvegicus [1]", "value": -1, "unit": "%"}, {"measurement": "Change", "setting": "Rattus norvegicus [2]", "value": -36, "unit": "%"}, {"measurement": "Relative potency", "setting": "Rattus norvegicus [3]", "value": "inactive"}]}
{"smiles": "O=C(O)c1ccc[nH]c1=O", "values": [{"measurement": "Change", "setting": "Rattus norvegicus [1]", "value": -26, "unit": "%"}, {"measurement": "Change", "setting": "Rattus norvegicus [4]", "value": -4, "unit": "%"}, {"measurement": "Change", "setting": "Rattus norvegicus [5]", "value": -55, "unit": "%"}, {"measurement": "Change", "setting": "Rattus norvegicus [2]", "value": -33, "unit": "%"}, {"measurement": "Relative potency", "setting": "Rattus norvegicus [6]", "value": 0.25}]}
{"smiles": "Cn1c(CC(C)(C)C)ccc(C(=O)O)c1=O", "values": [{"measurement": "Change", "setting": "Rattus norvegicus [1]", "value": -3, "unit": "%"}, {"measurement": "Change", "setting": "Rattus norvegicus [2]", "value": -34, "unit": "%"}, {"measurement": "Relative potency", "setting": "Rattus norvegicus [3]", "value": "inactive"}]}
